The results in this text go back to ChEMBL document CHEMBL1154599 (J Med Chem, 2009).

In data set [1] the test system is Mus musculus. As to the kind of experiment: Ex vivo inhibition of MAO-B in C57Bl mouse brain at 0.5 mg/kg, po after 30 mins by radioenzymatic assay. The class given is functional. Set-up: scale not given: the % may be the effect or the level left. A digest of the protocol:
(§1)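 C57Bl mice (n = 6 per group) given 0.5 mg/kg orally and killed at 0.5, 1, 2, 4, 8 or 16 h. Brain homogenates in 0.1 M phosphate pH 7.40 assayed radioenzymatically for MAO-B with [14C]PEA. Mean ± SEM, ANOVA with Dunnett's test.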

Data set [2] deals with SH-SY5Y. Briefly: Cytotoxicity against human SH-SY5Y cells after 24 hrs by MTS assay. The class given is functional, cell-based. A digest of the protocol:
(§2)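 Human neuroblastoma SH-SY5Y cells kept in DMEM with 10% heat-inactivated FBS. Seeded at 6.25 × 10^4/cm2 and grown 72 h to subconfluence. Switched to serum-free neurobasal medium 30 min before compound, then 24 h at 37 °C with 1, 3, 10, 30 or 100 μM compound. Viability read by colorimetric MTS assay.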
Background: Tetrazolium dyes change colour on reduction, which living cells bring about.

The nature of data set [3]: Permeability across PAMPA membrane assessed as permeability coefficient at 2.5 mM by HDM-PAMPA assay. The format is ADME. Conditions: 2500 µM. A digest of the protocol: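 Hexadecane artificial membrane (0.75 μL per well, applied as 5% v/v in hexane, hexane evaporated) on polycarbonate filters; donor and acceptor in 0.1 M phosphate buffer pH 6.8 with 5% DMSO (iso-pH); 5 h at room temperature, shaking at 75 rpm; quadruplicate. Donor and acceptor concentrations read by UV at λmax. Retention, CA(t)/CD(0) and Pe calculated by the stated equations, τLAG neglected; membrane integrity checked by electrical resistance.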
On the technique in general: In PAMPA a lipid-coated filter parts donor from acceptor wells.

The target in data set [4] is T1, Amine oxidase [flavin-containing] B (Rattus norvegicus, UniProt P19643).
T1 sequence (P19643 whole entry): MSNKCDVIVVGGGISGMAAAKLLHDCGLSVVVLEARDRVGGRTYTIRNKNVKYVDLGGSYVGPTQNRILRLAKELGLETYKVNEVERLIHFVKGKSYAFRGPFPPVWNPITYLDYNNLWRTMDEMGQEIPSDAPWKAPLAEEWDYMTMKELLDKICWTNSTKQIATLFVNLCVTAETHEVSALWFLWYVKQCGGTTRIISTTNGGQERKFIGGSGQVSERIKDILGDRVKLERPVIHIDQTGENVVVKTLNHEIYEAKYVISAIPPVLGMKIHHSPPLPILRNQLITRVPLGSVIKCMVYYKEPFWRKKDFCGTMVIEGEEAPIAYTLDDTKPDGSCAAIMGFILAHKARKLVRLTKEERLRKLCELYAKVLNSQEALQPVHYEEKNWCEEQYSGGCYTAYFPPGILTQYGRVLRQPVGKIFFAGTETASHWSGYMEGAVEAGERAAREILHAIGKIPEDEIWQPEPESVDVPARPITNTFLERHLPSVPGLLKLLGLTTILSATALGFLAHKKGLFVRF
As to the kind of experiment: Inhibition of MAO-B from Wistar rat brain by radioenzymatic assay. A digest of the protocol:
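Crude mitochondrial fraction from male Wistar rat brain (150-175 g), 500 μg protein in 0.1 M phosphate pH 7.40. Preincubated 30 min at 37 °C with compound. Substrate then added: [14C]5-HT 5 μM for 30 min (MAO-A) or [14C]PEA 0.5 μM for 10 min (MAO-B), 37 °C. Stopped with acid, deaminated metabolites extracted into ether or toluene, counted by scintillation.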

Data set [5] is described as follows: Aqueous solubility at pH 7.4 by turbidimetric method. The class given is physicochemical. The conditions noted are these: aqueous solution. A digest of the protocol:
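DMSO stock of compound added in 2 μL portions, about 10 additions, to 50 mM Tris-HCl pH 7.4 or 50 mM acetate pH 3.0 at room temperature, final DMSO below 5%. Precipitation read as light-scattering absorbance rise at 600-820 nm. Solubility limit taken from a bilinear fit of absorbance against DMSO volume. Three independent assays, mean ± SEM.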

The test system of data set [6] is Mus musculus. Briefly: Ex vivo inhibition of MAO-B in C57Bl mouse brain at 0.5 mg/kg, po after 8 hrs by radioenzymatic assay. Set-up: scale not given: the % may be the effect or the level left. The class given is functional. A digest of the protocol: as §1
In data set [7] the test system is Mus musculus. Briefly: Ex vivo inhibition of MAO-B in C57Bl mouse brain at 0.5 mg/kg, po after 2 hrs by radioenzymatic assay. The class given is functional. Further details: scale not given: the % may be the effect or the level left. The method, boiled down: as §1
For data set [8], the species on record is Mus musculus. As to the kind of experiment: Ex vivo inhibition of MAO-B in C57Bl mouse brain after 1 hr by radioenzymatic assay. The class given is functional.
Data set [9] in a line: Dissociation constant, pKa by potentiometric titration. The class given is physicochemical. A digest of the protocol: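 5 × 10^-4 M sample in 0.15 M KCl acidified to pH 1.8 with 0.5 M HCl, then titrated to pH 12.2 with carbonate-free 0.5 M KOH. Run at 25 ± 0.5 °C under slow argon flow, with a blank titration for standardization. pKa taken from the Bjerrum difference curve.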

For data set [10], the system named is SH-SY5Y. Briefly: Cytotoxicity against human SH-SY5Y cells assessed as cellular damage up to 10 uM after 24 hrs by MTS assay. The format is functional, cell-based. A digest of the protocol:
as §2

SMILES strings stand for the structures. The source made the active and inactive calls. The calls are words filed in the database; no cut-off is given here.

As usually defined, the IC50 is the point on the concentration scale where inhibition reaches its midpoint. Broadly, the kinetic solubility is solubility judged after dilution from a stock solution rather than from solid. The term ED50 denotes the midpoint of the dose-response relation. A word on the pKa: it is the negative logarithm of the acid dissociation constant. For `CNCc1cc(=O)oc2cc(OCc3cccc(Cl)c3)ccc12.CS(=O)(=O)O`, the Activity was determined as 84% in the data set on Mus musculus [1], 60% with Mus musculus [6] and 90% in the data set with Mus musculus [7]. For the same molecule, the IC50 in the data set with SH-SY5Y [2] was 29.7 µM; in data set [4], 13 nM. For the same molecule, in data set [3], the “log Pe” value is on record as -3.48 cm/s. This molecule also gave a kinetic solubility in data set [5] of 52 µg/mL. The same molecule had an ED50 in the data set listed under Mus musculus [8] of 0.24 mg/kg. Moreover, the pKa in data set [9] was 7.18. Further, the outcome with SH-SY5Y [10] was inactive.
